This is an account of results in PMC9674229 (Proceedings of the National Academy of Sciences of the …, 2022).

The subject of assay [1] is light touch-evoked pERK in ipsilateral dorsal horn neurons. Kind of assay: light touch-evoked pERK immunoreactivity in dorsal horn, SNI, intrathecal agents. It is filed as in vivo, mouse. The following applies: intrathecal coadministration of BIBO 3304 10.0 µg with [Leu^31, Pro^34]-NPY 10.0 µg; n = 4 to 6 mice/group.
In assay [2] the test system is SNI mice (cold allodynia). Kind of assay: cold withdrawal duration. The format is in vivo, mouse. The settings on record: intrathecal coadministration of BIBO 3304 10.0 µg with [Leu^31, Pro^34]-NPY 10.0 µg; n = 4 to 11 mice/group.
The test system of assay [3] is SNI mice (mechanical allodynia). The assay can be described thus: mechanical withdrawal threshold. It is filed as in vivo, mouse. The settings on record: intrathecal coadministration of BIBO 3304 10.0 µg with [Leu^31, Pro^34]-NPY 10.0 µg; n = 4 to 11 mice/group.
Assay [4] relates to inhibitory DREADD hM4DGi in spinal Y1-INs. The assay can be described thus: chemogenetic inhibition of Y1-INs: cold. The format is in vivo, mouse. The following applies: CNO 3 mg/kg i.p., n = 7 mice/group. The gist of the method: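 Npy1rCre mice were given intraspinal AAV8-hSyn-DIO-hM4DGi into the left lumbar (L3–L4) DH, which expresses Gi-DREADD in Y1-INs. CNO 3 mg/kg i.p. was dosed pre- or post-SNI. Cold sensitivity was scored as the withdrawal response to a 10 μL acetone droplet on the lateral hindpaw. Analysis used two-way ANOVA and Holm-Sidak post hoc tests; data are means ± SEM.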

Assay [5] relates to excitatory DREADD hM3DGq in spinal Y1-INs. The assay can be described thus: chemogenetic activation of Y1-INs: spontaneous nocifensive behavior. The settings on record: CNO 3 mg/kg i.p., n = 3 to 5 mice/group. The format is in vivo, mouse. The gist of the method:
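Cre-dependent AAV8-hSyn-DIO-hM3DGq-mCitrine or mCherry control virus was injected into the left lumbar dorsal horn of uninjured Npy1rCre mice. CNO (3 mg/kg, i.p.) or saline was given, then behaviour was videotaped. Scored: nocifensive acts (lifting, flapping, shaking, licking, guarding) and itch-like acts (biting, scratching), each directed to the ipsilateral or contralateral hind limb. Three-way RM ANOVA, Holm-Sidak post hoc.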

Assay [6] shares this test system. Kind of assay: chemogenetic activation of Y1-INs: mechanical. The format is in vivo, mouse. The following applies: CNO 3 mg/kg, uninjured mice, n = 8 mice/group. The gist of the method:
(§1)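 Npy1rCre mice were given an intraspinal injection of Cre-dependent AAV8-hSyn-DIO-hM3DGq-mCitrine into the left lumbar dorsal horn; controls received mCherry virus. Mice were uninjured. CNO 3 mg/kg was given i.p. before testing. Assays: von Frey filaments to the lateral hindpaw (mechanical); a 10 μL acetone droplet to the lateral hindpaw, scoring withdrawal (cold); 52.5 C hotplate (heat). Holm-Sidak post hoc tests.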

Assay [7] has the same test system. Kind of assay: chemogenetic activation of Y1-INs: heat. It is filed as in vivo, mouse. The settings on record: CNO 3 mg/kg, uninjured mice, n = 8 mice/group. The gist of the method: as §1
Assay [8] has the same test system. The assay can be described thus: chemogenetic activation of Y1-INs: conditioned place aversion. It is filed as in vivo, mouse. The following applies: CNO 3 mg/kg i.p., uninjured mice, n = 10 to 11 mice/group.
Assay [9] has the same test system. Kind of assay: chemogenetic activation of Y1-INs: cold. The format is in vivo, mouse. The settings on record: CNO 3 mg/kg, uninjured mice, n = 8 mice/group. The method in brief:
as §1

Assay [10] concerns inhibitory DREADD hM4DGi in spinal Y1-INs. Kind of assay: chemogenetic inhibition of Y1-INs: mechanical withdrawal threshold. It is filed as in vivo, mouse. The settings on record: CNO 3 mg/kg i.p., n = 7 mice/group. The gist of the method: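 Adult Npy1rCre mice received intraspinal Cre-dependent AAV8-hSyn-DIO-hM4DGi (mCherry-tagged) into the left lumbar DH at L3–L4. CNO (3 mg/kg, i.p.) was given either before or after SNI. Calibrated von Frey filaments were applied to the lateral hindpaw to measure withdrawal thresholds. Statistics used two-way ANOVA with Holm-Sidak post hoc tests, and data are shown as means ± SEM.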

For the next assay, the system named is DREADD. The following applies: CNO 3 mg/kg; cited from earlier work.
The subject of assay [11] is excitatory DREADD hM3DGq in spinal Y1-INs. Kind of assay: chemogenetic activation of Y1-INs: open field testing. The format is in vivo, mouse. The following applies: CNO 3 mg/kg, 60 min, n = 6 mice/group. The method in brief: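 Uninjured Npy1rCre mice carried left lumbar dorsal-horn Cre-dependent hM3DGq or mCherry virus. Immediately after CNO (3 mg/kg, i.p.), mice were placed in a novel open field for 60 min. […] Averaged activity shown as heat maps. Student's unpaired two-tailed t test.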

Assay [12] relates to inhibitory DREADD hM4DGi in spinal Y1-INs. The assay can be described thus: chemogenetic inhibition of Y1-INs: conditioned place preference. The settings on record: CNO 3 mg/kg i.p., SNI mice, n = 10 to 11 mice/group. The format is in vivo, mouse. The method in brief:
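SNI Npy1rCre mice carried either intraspinal (left lumbar DH) Cre-dependent hM4DGi or control mCherry virus. After conditioning with CNO (3 mg/kg i.p.) paired to one chamber, time spent in the CNO-paired chamber was recorded. Groups were compared with an unpaired two-tailed Student's t test; data are means ± SEM.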

Assay [13] shares this test system. Kind of assay: chemogenetic inhibition of Y1-INs: light touch-evoked pERK. It is filed as in vivo, mouse. The following applies: CNO 3 mg/kg i.p., SNI mice, n = 7 mice/group. The gist of the method:
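Y1-INs in Npy1rCre mice were targeted by left lumbar (L3–L4) DH injection of AAV8-hSyn-DIO-hM4DGi. In SNI mice, CNO (3 mg/kg i.p.) was followed by light brushing of the lateral hindpaw. Ipsilateral lumbar DH sections were then immunostained for pERK and quantified in the superficial laminae. Groups were compared by unpaired two-tailed Student's t test; data are means ± SEM.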

The subject of assay [14] is spinal cord transient firing neurons. The settings on record: cited from earlier work.
The next assay deals with Y1 receptors. The following applies: intrathecal; rodent models of chronic pain; cited from earlier work.

As to `NC(=O)NCc1ccc(CNC(=O)[C@@H](CCCN=C(N)N)NC(=O)C(c2ccccc2)c2ccccc2)cc1` [BIBO 3304], the “effect on Y1 agonist-induced reduction of light touch-evoked pERK” value in assay [1] is “this effect is abolished with coadministration of the Y1 antagonist”. In addition, the “effect on Y1 agonist-induced cold anti-allodynia” value in assay [2] is given as “abolishes”. In addition, the “effect on Y1 agonist-induced mechanical anti-allodynia” value in [3] is given as “abolishes”.

Take `C[N+]1([O-])CCN(C2=Nc3cc(Cl)ccc3Nc3ccccc32)CC1` [CNO, clozapine N-oxide]: the SNI-induced cold hypersensitivity entry in assay [4] (post-SNI) was “abolished both mechanical and cold hypersensitivity”. In addition, the “cold withdrawal thresholds before SNI” value in assay [4] (pre-SNI) is given as “does not alter mechanical or cold withdrawal thresholds before SNI”. For the same compound, the spontaneous nocifensive behaviors result in assay [5] (control (mCherry) virus) was “but not control (mCherry) virus”. Moreover, in assay [5] (hM3DGq, uninjured mice), the “itch-like (biting or scratching) behaviors” value was “but not itch-like (biting or scratching) behaviors” and the “spontaneous nocifensive behaviors, contralateral hind limb” value was “but not contralateral, hind limb”. Further, the “mechanical (vF) hypersensitivity” value in assay [6] is “hypersensitivity”. Also, in assay [7], the “heat (52.5 C hotplate) hypersensitivity” value is given as “hypersensitivity”. Further, the conditioned place aversion entry in assay [8] is “produced a robust CPA”. Moreover, the “cold (acetone droplet withdrawal) hypersensitivity” value in [9] is given as “hypersensitivity”. Further, the SNI-induced mechanical hypersensitivity result in [10] (post-SNI) is “abolished both mechanical and cold hypersensitivity”. In [10] (pre-SNI), the “mechanical withdrawal thresholds before SNI” value is on record as “does not alter mechanical or cold withdrawal thresholds before SNI”. In addition, the “time to alter DREADD-dependent neuronal activity” value in the assay with DREADD was at most 15 min. Besides, in [11], the “grooming-like behaviors (stereotypic episode activity count)” value is “increased grooming-like (stereotypic episode activity count) behaviors”, the “movement in open field” value is “continuous movement” and the “rest in open field” value is “lack of rest”. Moreover, in assay [12] (control virus (mCherry)), the “conditioned place preference (time in CNO-paired chamber)” value is “but not control virus (mCherry) spent more time in the CNO-paired chamber”. In [12] (hM4DGi), the “conditioned place preference (time in CNO-paired chamber)” value is recorded as “spent more time in the CNO-paired chamber”. Further, the “light touch-evoked pERK in the superficial DH” value in assay [13] is recorded as “reduced light-touch evoked pERK in the superficial DH”.

For `NCC1(CC(=O)O)CCCCC1` [gabapentin], the “frequency and amplitude of sEPSCs” value in [14] was “reducing both the frequency and amplitude of sEPSCs”.

As for neuropeptide Y [NPY], the “behavioral and spinal molecular signs of hyperalgesia” value in the assay on Y1 receptors was “reduces the behavioral and spinal molecular signs of hyperalgesia”.
